Test results: ChEMBL document CHEMBL3734683, “Synthesis and pharmacological screening of a large library of 1,3,4-thiadiazolines as innovative therapeutic tools for the treatment of prostate cancer and melanoma” (2015)
Activity calls are given as the source filed them. The calls are words filed in the database; no cut-off is given here.

Tests used:
SK-MEL-5 [1] = assay: Reduction in cyclin D1 protein level in human SK-MEL-5 cells at 5 uM after 24 hrs by RT-PCR analysis relative to control; format: functional, cell-based
SK-MEL-28 [2] = assay: Cell cycle arrest in human SK-MEL-28 cells assessed as accumulation at G2/M phase at 5 uM after 24 hrs by propidium iodide staining-based FACS analysis; format: functional
SK-MEL-28 [3] = assay: Cell cycle arrest in human SK-MEL-28 cells assessed as accumulation of cells with 4N DNA at 5 uM after 96 hrs by propidium iodide staining-based FACS analysis; format: functional
SK-MEL-28 [4] = assay: Reduction in cyclin D1 mRNA expression in human SK-MEL-28 cells at 5 uM after 24 hrs by RT-PCR analysis relative to control
SK-MEL-28 [5] = assay: Antiproliferative activity against human SK-MEL-28 cells assessed as reduction in cell viability at 5 to 50 uM after 72 hrs by MTT assay; format: functional, cell-based
Method in brief: (§1)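 Cells plated, compound added after 24 h (DMSO dilution into culture medium), in triplicate; after 72 h, MTT added for 4 h. Controls were cells in medium alone; blanks were medium-only wells. Viability expressed as percent of viable cells versus control, mean of at least three independent assays.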

[6] = Cell cycle arrest in human PC3 cells assessed as accumulation at G2/M phase at 5 uM after 24 hrs by propidium iodide staining-based FACS analysis; format: functional; details: PC-3
PC-3 [7] = assay: Antiproliferative activity against human PC3 cells assessed as reduction in cell viability at 0.5 to 100 uM after 72 hrs by MTT assay; format: functional, cell-based; method in brief: as §1
[8] = Cytotoxicity against human PC3 cells assessed as cell viability at 5 uM after 72 hrs by tryphan blue staining based microscopy (reference value: 95 to 98 %); format: functional; details: PC-3, 72 h, read-out: Activity
SK-MEL-5 [9] = assay: Cell cycle arrest in human SK-MEL-5 cells assessed as accumulation at G2/M phase at 5 uM after 24 hrs by propidium iodide staining-based FACS analysis; format: functional
PC-3 [10] = assay: Reduction in cyclin D1 protein level in human PC3 cells at 5 uM after 24 hrs by RT-PCR analysis relative to control; format: functional, cell-based
SK-MEL-5 [11] = assay: Antiproliferative activity against human SK-MEL-5 cells assessed as reduction in cell viability at 5 to 50 uM after 72 hrs by MTT assay; format: functional, cell-based; method in brief: as §1
[12] = Cell cycle arrest in human PC3 cells assessed as accumulation of cells with 4N DNA at 5 uM after 96 hrs by propidium iodide staining-based FACS analysis; format: functional; details: PC-3
SK-MEL-5 [13] = assay: Cell cycle arrest in human SK-MEL-5 cells assessed as accumulation of cells with 4N DNA at 5 uM after 96 hrs by propidium iodide staining-based FACS analysis; format: functional
[14] = Cytotoxicity against human PC3 cells assessed as cell viability at 100 nM after 72 hrs by tryphan blue staining-based microscopy (reference value: 95 to 98 %); format: functional; details: PC-3, 72 h, read-out: Activity

**Q.** For `CC(=O)NC1=NN(C(C)=O)C(C)(c2ccccc2)S1` (stereo not given), which Activity (SK-MEL-5 [1]) is on record?
**A.** Active

**Q.** And the Activity (SK-MEL-28 [2])?
**A.** Active

**Q.** And the Activity (SK-MEL-28 [3])?
**A.** Active

**Q.** And the Activity (SK-MEL-28 [4])?
**A.** Active

**Q.** And the Activity (SK-MEL-28 [5])?
**A.** Active

**Q.** What about the Activity [6] of the same molecule?
**A.** Active

**Q.** What about the Activity (PC-3 [7]) of the same molecule?
**A.** Active

**Q.** And the viability at 5 µM [8]?
**A.** 25%

**Q.** And the Activity (SK-MEL-5 [9])?
**A.** Active

**Q.** And the Activity (PC-3 [10])?
**A.** Active

**Q.** And the Activity (SK-MEL-5 [11])?
**A.** Active

**Q.** And the Activity [12]?
**A.** Active

**Q.** And the Activity (SK-MEL-5 [13])?
**A.** Active

**Q.** For `CC(=O)O[C@@]12CO[C@@H]1C[C@H](O)[C@@]1(C)C(=O)[C@H](O)C3=C(C)[C@@H](OC(=O)[C@H](O)[C@@H](NC(=O)OC(C)(C)C)c4ccccc4)C[C@@](O)([C@@H](OC(=O)c4ccccc4)[C@H]21)C3(C)C` [DOCETAXEL ANHYDROUS], which viability at 0.1 µM [14] is on record?
**A.** 32%

**Q.** What does the source list for `CC1(c2ccccc2)SC(NC(=O)C(Cl)Cl)=NN1C(=O)C(Cl)Cl` (stereo not given)?
**A.** Activity (SK-MEL-28 [5]): Active; Activity (PC-3 [7]): Active; Activity (SK-MEL-5 [11]): Active

**Q.** For `CC(=O)NC1=NN(C(C)=O)C(C)(c2cccs2)S1` (stereo not given), which Activity (PC-3 [7]) is on record?
**A.** Active

**Q.** Which Activity (PC-3 [7]) does the source give for `CC(=O)NC1=NN(C(C)=O)C(C)(c2ccc(OC(C)=O)cc2)S1` (stereo not given) here?
**A.** Active

**Q.** What does the source list for `C=CCCC1(C)SC(NC(=O)CC)=NN1C(=O)CC` (stereo not given)?
**A.** Activity (SK-MEL-28 [5]): Active; Activity (SK-MEL-5 [11]): Active

**Q.** For `CC(=O)NC1=NN(C(C)=O)C(C)(c2ccccn2)S1` (stereo not given), which Activity (PC-3 [7]) is on record?
**A.** Active

**Q.** For `CCC(=O)NC1=NN(C(=O)CC)C(CC)(c2ccccc2)S1` (stereo not given), which Activity (PC-3 [7]) is on record?
**A.** Active

**Q.** With `CC(=O)NC1=NN(C(C)=O)C(C)(c2cc(F)ccc2F)S1` (stereo not given) as the molecule, how does the Activity (PC-3 [7]) read?
**A.** Active

**Q.** For `CCC1(c2ccccc2)SC(NC(C)=O)=NN1C(C)=O` (stereo not given), which Activity (SK-MEL-5 [1]) is on record?
**A.** Active

**Q.** What about the Activity (SK-MEL-28 [2]) of the same molecule?
**A.** Active

**Q.** What about the Activity (SK-MEL-28 [3]) of the same molecule?
**A.** Active

**Q.** What about the Activity (SK-MEL-28 [4]) of the same molecule?
**A.** Active

**Q.** And the Activity (SK-MEL-28 [5])?
**A.** Active

**Q.** What about the Activity [6] of the same molecule?
**A.** Active

**Q.** And the Activity (PC-3 [7])?
**A.** Active

**Q.** What about the viability at 5 µM [8] of the same molecule?
**A.** 18%

**Q.** What about the Activity (SK-MEL-5 [9]) of the same molecule?
**A.** Active

**Q.** What about the Activity (PC-3 [10]) of the same molecule?
**A.** Active

**Q.** And the Activity (SK-MEL-5 [11])?
**A.** Active

**Q.** What about the Activity [12] of the same molecule?
**A.** Active

**Q.** What about the Activity (SK-MEL-5 [13]) of the same molecule?
**A.** Active

**Q.** Which Activity (PC-3 [7]) does the source give for `CCCCC1(CC)SC(NC(=O)CC)=NN1C(=O)CC` (stereo not given) here?
**A.** Active

**Q.** With `CC(=O)NC1=NN(C(C)=O)C(C)(c2cccnc2)S1` (stereo not given) as the molecule, how does the Activity (SK-MEL-28 [5]) read?
**A.** Active

**Q.** What about the Activity (SK-MEL-5 [11]) of the same molecule?
**A.** Active
